# Assay results as given in ChEMBL document CHEMBL1145054, “Enantioselective syntheses and cytotoxicity of N,O-nucleosides” (J Med Chem, 2003).
# Experiments:
# HL-60 [1] = test: Cytotoxic concentration required to cause 50% toxicity in HL-60 cell lines at 24 hours; format: functional; conditions: Homo sapiens, HL-60, 24 h
# In short: (§1)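 Cells were exposed under optimal culture conditions to 8–512 μM test agent or to control medium for the stated time. Viability was scored by trypan blue exclusion. CC50 is the concentration causing 50% toxicity, determined from two or more experiments.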
# MOLT-3 [2] = test: Cytotoxic concentration required to cause 50% toxicity in Molt-3 cell lines at 72 hours; format: functional; conditions: Homo sapiens, MOLT-3, 72 h; in short: as §1
# MOLT-3 [3] = test: Apoptotic concentration required to cause apoptosis in 50% of Molt-3 cell lines at 48 hours; format: functional, cell-based; conditions: Homo sapiens, MOLT-3, 48 h
# In short: (§2)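 Cells were exposed under optimal culture conditions to 8–512 μM test agent or to control medium for the stated time. They were then stained with acridine orange, and over 600 cells were counted by fluorescence microscopy. Cells counted as apoptotic had uniformly stained nuclei with chromatin condensation and nuclear fragmentation. AC50 is the concentration giving 50% apoptosis, determined from two or more experiments.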
# U-937 [4] = test: Apoptotic concentration required to cause apoptosis in 50% of U-937 cell lines at 48 hours; format: functional, cell-based; conditions: Homo sapiens, U-937, 48 h; in short: as §2
# THP-1 [5] = test: Cytotoxic concentration required to cause 50% toxicity in THP-1 cell lines at 24 hours; format: functional; conditions: Homo sapiens, THP-1, 24 h; in short: as §1
# MOLT-3 [6] = test: Cytotoxic concentration required to cause 50% toxicity in Molt-3 cell lines at 48 hours; format: functional; conditions: Homo sapiens, MOLT-3, 48 h; in short: as §1
# THP-1 [7] = test: Apoptotic concentration required to cause apoptosis in 50% of THP-1 cell lines at 24 hours; format: functional, cell-based; conditions: Homo sapiens, THP-1, 24 h; in short: as §2
# HL-60 [8] = test: Apoptotic concentration required to cause apoptosis in 50% of HL-60 cell lines at 24 hours; format: functional, cell-based; conditions: Homo sapiens, HL-60, 24 h; in short: as §2
# HL-60 [9] = test: Cytotoxic concentration required to cause 50% toxicity in HL-60 cell lines at 48 hours; format: functional; conditions: Homo sapiens, HL-60, 48 h; in short: as §1
# MOLT-3 [10] = test: Apoptotic concentration required to cause apoptosis in 50% of Molt-3 cell lines at 24 hours; format: functional, cell-based; conditions: Homo sapiens, MOLT-3, 24 h; in short: as §2
# MOLT-3 [11] = test: Cytotoxic concentration required to cause 50% toxicity in Molt-3 cell lines at 24 hours; format: functional; conditions: Homo sapiens, MOLT-3, 24 h; in short: as §1
# U-937 [12] = test: Cytotoxic concentration required to cause 50% toxicity in U-937 cell lines at 24 hours; format: functional; conditions: Homo sapiens, U-937, 24 h; in short: as §1
# HL-60 [13] = test: Apoptotic concentration required to cause apoptosis in 50% of HL-60 cell lines at 48 hours; format: functional, cell-based; conditions: Homo sapiens, HL-60, 48 h; in short: as §2
# U-937 [14] = test: Apoptotic concentration required to cause apoptosis in 50% of U-937 cell lines at 24 hours; format: functional, cell-based; conditions: Homo sapiens, U-937, 24 h; in short: as §2
# U-937 [15] = test: Cytotoxic concentration required to cause 50% toxicity in U-937 cell lines at 72 hours; format: functional; conditions: Homo sapiens, U-937, 72 h; in short: as §1
# MOLT-3 [16] = test: Apoptotic concentration required to cause apoptosis in 50% of Molt-3 cell lines at 72 hours; format: functional, cell-based; conditions: Homo sapiens, MOLT-3, 72 h; in short: as §2
# U-937 [17] = test: Cytotoxic concentration required to cause 50% toxicity in U-937 cell lines at 48 hours; format: functional; conditions: Homo sapiens, U-937, 48 h; in short: as §1
# U-937 [18] = test: Apoptotic concentration required to cause apoptosis in 50% of U-937 cell lines at 72 hours; format: functional, cell-based; conditions: Homo sapiens, U-937, 72 h; in short: as §2
smiles,measurement,setting,value
O=c1[nH]c(=O)n(C2CCNO2)cc1F (stereo not drawn),CC50,HL-60 [1],> 1000 µM
same,CC50,MOLT-3 [2],366 µM
same,AC50,MOLT-3 [3],96 µM
same,AC50,U-937 [4],123 µM
same,CC50,THP-1 [5],> 1000 µM
same,CC50,MOLT-3 [6],806 µM
same,AC50,THP-1 [7],> 1000 µM
same,AC50,HL-60 [8],> 1000 µM
same,CC50,HL-60 [9],> 1000 µM
same,AC50,MOLT-3 [10],329 µM
same,CC50,MOLT-3 [11],> 1000 µM
same,CC50,U-937 [12],> 1000 µM
same,AC50,HL-60 [13],> 1000 µM
same,AC50,U-937 [14],> 1000 µM
same,CC50,U-937 [15],687 µM
same,AC50,MOLT-3 [16],13 µM
same,CC50,U-937 [17],> 1000 µM
same,AC50,U-937 [18],3 µM
